Source: PMC3537910 (European journal of nuclear medicine and molecular imaging, 2012)
Several values for one entry are separate records, joined by “and”; a condition that tells them apart may be missing. Identical values can stand only once.

Columns and labels:
[1] = reference compound; cited from earlier work
[2] = LogD7.4 measurement in octanol; format: physicochemical; conditions: n = 6
mGluR1 [3] = target: T1, mGluR1 (Rattus norvegicus, UniProt P23385); assay: PET imaging, specific binding in rat brain; format: in vivo; conditions: baseline vs blocked scans
mGluR5 = mGluR5 (Rattus norvegicus, UniProt P31424); assay: PET imaging, cross-reactivity with mGluR5 receptors; format: in vivo
[4] = one hour at 37 °C
ABCB1 (P-gp) = conditions: wild type vs knock-out mice, PET
ABCG2 (BCRP) = ABCG2 (BCRP) (Mus musculus, UniProt Q7TMS5); conditions: wild type vs knock-out mice, PET
mGluR1 [5] = target: T1, mGluR1; assay: pharmacological validation: blocking of LY2428703 tracer specific binding; format: in vivo; conditions: i.v. administration, LY2428703 as non-labeled tracer
mGluR1 [6] = target: T2, mGluR1 (Homo sapiens, UniProt Q13255); format: cell-based; conditions: from IC50 8.9 and 118 nM
Summary of the method: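 Calcium mobilization was measured in cells expressing individual human mGlu receptors (1, 2, 3, 4, 5, 7, 8). Agonism: % stimulation by test compound alone relative to maximal glutamate response. Antagonism: % inhibition of the EC90 glutamate response. Potentiation: % increase of an EC10 glutamate response relative to the ECmax response.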

mGluR1 [7] = target: T2, mGluR1; assay: competition binding assay with 3H-LSN456066, human; conditions: humans
[8] = metabolic stability in liver microsomes, mouse; format: in vitro ADME; conditions: mouse hepatic microsomes, 30 minutes, n = 3
[9] = metabolic stability in liver microsomes, rat; format: in vitro ADME; conditions: rat hepatic microsomes, 30 minutes, n = 2
[10] = metabolic stability in liver microsomes, dog; format: in vitro ADME; conditions: dog hepatic microsomes, 30 minutes, n = 3
[11] = metabolic stability in liver microsomes, monkey; format: in vitro ADME; conditions: monkey hepatic microsomes, 30 minutes, n = 2
human P-gp = human P-gp (Homo sapiens, UniProt P08183); assay: P-gp substrate identification in MDCK cells transfected with wild-type MDR1; format: in vitro ADME
[12] = LC-MS/MS rat brain kinetic analysis with non-labeled tracer; format: in vivo; conditions: 10 μg/kg dose, 15 minutes
mGluR1 [13] = target: T1, mGluR1; assay: mGluR1 occupancy experiment, non-labeled JNJ16259685 as tracer; format: in vivo; conditions: oral administration
[14] = mouse, in vivo
[15] = calibrated Mouse Brain Uptake Assay; conditions: cMBUA
[16] = rat brain, 30 minutes after injection
[17] = rat cerebellum, 30 minutes after injection
[18] = rat, 30 minutes after injection
[19] = tissue without blood, mean of two measurements
[20] = MDCK monolayers overexpressing human P-gp

T1 sequence (P23385 19-1199): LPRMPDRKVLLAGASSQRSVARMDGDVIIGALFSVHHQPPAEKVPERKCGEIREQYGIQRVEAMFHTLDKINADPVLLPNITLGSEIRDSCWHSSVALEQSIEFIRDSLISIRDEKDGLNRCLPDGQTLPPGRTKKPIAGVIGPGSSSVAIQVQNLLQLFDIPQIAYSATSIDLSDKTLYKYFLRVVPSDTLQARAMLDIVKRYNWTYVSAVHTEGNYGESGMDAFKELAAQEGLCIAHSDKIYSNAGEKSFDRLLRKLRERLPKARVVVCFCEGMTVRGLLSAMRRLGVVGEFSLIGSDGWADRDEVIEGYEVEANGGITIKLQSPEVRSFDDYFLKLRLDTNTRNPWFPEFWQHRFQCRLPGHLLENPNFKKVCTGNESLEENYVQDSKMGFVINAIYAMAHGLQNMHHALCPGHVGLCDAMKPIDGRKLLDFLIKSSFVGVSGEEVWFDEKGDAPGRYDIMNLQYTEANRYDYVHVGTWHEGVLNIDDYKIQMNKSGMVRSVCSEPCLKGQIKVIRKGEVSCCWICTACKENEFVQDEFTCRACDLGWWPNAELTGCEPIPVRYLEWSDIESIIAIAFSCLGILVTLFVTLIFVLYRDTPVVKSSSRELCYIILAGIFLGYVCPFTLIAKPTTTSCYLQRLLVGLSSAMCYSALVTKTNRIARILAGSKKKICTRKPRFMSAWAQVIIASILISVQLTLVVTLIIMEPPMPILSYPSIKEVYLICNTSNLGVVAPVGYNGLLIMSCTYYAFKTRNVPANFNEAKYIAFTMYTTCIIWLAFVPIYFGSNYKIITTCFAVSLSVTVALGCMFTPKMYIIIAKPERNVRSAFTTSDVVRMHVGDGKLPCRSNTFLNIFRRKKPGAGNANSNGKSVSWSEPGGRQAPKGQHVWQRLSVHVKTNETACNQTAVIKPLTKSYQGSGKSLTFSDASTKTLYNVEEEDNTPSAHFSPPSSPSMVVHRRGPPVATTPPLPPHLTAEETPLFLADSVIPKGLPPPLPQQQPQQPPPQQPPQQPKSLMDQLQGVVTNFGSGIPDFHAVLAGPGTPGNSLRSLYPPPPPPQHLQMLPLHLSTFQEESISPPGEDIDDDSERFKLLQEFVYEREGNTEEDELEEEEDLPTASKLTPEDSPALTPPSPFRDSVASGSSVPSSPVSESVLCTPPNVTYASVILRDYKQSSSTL
Chain of human P-gp (P08183 whole entry): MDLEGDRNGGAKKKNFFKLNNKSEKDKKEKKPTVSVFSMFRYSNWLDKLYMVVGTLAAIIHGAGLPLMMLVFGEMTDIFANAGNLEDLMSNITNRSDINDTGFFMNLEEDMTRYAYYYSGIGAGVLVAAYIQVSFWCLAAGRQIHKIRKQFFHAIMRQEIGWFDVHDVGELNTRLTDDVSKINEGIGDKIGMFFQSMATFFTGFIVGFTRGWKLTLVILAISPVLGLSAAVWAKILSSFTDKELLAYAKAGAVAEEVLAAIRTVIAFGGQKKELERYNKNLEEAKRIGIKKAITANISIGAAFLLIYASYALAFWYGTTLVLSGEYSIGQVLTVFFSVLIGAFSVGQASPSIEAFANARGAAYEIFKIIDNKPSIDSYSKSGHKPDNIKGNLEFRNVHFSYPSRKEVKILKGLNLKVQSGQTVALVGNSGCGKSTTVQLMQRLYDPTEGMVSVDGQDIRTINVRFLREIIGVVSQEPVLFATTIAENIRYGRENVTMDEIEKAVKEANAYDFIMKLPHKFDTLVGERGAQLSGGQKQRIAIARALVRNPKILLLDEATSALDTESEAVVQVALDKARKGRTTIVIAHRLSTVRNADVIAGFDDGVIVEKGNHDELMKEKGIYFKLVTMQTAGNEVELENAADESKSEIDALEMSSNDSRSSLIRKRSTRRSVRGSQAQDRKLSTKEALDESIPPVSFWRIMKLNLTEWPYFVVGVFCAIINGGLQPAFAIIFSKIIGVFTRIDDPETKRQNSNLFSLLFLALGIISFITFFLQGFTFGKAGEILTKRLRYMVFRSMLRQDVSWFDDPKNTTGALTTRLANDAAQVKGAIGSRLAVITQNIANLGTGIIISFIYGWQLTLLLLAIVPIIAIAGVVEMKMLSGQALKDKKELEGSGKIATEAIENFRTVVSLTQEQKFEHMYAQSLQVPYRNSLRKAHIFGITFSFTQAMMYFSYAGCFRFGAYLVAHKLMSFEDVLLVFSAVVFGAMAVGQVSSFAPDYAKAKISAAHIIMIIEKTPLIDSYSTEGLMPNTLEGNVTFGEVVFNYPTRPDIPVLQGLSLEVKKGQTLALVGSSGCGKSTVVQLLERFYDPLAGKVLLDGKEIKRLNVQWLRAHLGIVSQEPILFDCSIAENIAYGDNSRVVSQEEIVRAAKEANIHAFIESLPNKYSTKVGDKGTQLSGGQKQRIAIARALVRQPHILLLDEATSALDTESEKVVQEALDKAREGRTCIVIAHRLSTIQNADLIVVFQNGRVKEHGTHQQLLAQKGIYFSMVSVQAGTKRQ
Chain of mGluR5 (P31424 21-1203): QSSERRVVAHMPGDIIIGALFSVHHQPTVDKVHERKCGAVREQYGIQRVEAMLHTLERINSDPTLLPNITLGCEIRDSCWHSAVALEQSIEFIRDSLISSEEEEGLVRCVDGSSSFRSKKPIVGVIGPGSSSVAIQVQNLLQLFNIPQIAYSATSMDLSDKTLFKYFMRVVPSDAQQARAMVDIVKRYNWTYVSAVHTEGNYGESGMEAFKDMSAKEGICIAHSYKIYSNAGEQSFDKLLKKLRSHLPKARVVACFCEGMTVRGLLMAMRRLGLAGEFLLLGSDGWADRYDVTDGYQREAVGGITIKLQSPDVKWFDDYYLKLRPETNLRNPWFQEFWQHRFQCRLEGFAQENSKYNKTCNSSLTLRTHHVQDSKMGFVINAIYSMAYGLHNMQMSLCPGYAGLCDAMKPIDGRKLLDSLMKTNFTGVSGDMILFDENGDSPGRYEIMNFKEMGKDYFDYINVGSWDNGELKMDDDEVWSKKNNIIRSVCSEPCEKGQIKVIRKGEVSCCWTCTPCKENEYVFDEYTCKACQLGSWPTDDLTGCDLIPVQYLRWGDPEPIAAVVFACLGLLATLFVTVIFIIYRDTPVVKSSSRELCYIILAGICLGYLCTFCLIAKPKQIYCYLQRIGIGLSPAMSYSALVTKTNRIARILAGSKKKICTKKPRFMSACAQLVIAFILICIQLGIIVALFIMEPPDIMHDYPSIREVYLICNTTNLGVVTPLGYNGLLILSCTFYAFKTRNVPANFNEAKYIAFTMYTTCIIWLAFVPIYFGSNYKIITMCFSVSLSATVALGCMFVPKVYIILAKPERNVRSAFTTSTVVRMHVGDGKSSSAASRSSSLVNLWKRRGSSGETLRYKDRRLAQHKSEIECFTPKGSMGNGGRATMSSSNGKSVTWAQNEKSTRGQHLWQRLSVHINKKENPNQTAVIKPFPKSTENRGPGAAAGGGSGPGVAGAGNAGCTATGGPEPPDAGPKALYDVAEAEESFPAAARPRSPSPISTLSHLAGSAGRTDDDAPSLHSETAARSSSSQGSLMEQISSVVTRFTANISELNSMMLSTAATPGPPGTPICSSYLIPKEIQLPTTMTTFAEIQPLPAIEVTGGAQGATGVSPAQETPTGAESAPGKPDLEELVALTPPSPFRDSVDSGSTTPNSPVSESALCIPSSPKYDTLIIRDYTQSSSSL
T2 sequence (Q13255 19-1194): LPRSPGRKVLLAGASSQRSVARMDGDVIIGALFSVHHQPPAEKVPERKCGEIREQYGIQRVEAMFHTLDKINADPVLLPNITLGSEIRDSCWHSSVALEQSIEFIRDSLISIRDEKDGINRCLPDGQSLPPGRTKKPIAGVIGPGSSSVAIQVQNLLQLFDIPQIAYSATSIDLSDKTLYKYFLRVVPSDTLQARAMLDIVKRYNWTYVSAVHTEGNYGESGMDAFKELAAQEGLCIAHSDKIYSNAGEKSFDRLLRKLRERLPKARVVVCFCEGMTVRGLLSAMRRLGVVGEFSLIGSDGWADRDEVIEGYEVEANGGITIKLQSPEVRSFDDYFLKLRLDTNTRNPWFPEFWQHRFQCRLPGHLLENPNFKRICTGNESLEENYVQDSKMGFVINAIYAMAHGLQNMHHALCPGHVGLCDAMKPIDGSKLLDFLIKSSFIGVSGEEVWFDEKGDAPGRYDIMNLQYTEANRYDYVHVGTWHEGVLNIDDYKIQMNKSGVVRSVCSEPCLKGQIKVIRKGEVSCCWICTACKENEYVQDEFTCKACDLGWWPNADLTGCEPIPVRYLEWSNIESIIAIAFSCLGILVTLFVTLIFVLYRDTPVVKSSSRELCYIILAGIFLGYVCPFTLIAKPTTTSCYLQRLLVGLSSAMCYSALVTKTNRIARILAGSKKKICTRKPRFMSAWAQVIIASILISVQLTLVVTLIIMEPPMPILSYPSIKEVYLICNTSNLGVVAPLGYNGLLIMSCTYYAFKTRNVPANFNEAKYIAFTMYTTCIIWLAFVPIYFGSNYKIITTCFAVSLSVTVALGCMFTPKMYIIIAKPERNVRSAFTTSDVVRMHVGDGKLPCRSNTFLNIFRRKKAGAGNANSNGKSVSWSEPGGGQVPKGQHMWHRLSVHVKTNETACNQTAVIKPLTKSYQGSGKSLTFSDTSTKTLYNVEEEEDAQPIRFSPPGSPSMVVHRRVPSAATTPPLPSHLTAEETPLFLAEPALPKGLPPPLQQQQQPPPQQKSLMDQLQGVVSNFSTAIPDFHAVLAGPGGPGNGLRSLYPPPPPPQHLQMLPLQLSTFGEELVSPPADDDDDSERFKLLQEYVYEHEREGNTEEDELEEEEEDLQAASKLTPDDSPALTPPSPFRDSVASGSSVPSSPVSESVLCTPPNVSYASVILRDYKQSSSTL

## [3H]O[3H] [tritiated water]
[1]
  brain levels, percent of the dose: 1.9 ± 0.2%

## Cc1c(-c2ccc(O[11CH3])cc2)nsc1NC(=O)[C@@H]1C[C@H]1C [^11C-LY2428703]
[2]
  LogD7.4: 4.02 ± 0.09
mGluR1 [3]
  PET signal in rat cerebellum: large specific and displaceable signal
mGluR5; rats pretreated with MTEP 5 mg/kg
  affinity for mGluR5s in vivo (PET): negligible affinity
[4]
  stability in rat whole blood and brain homogenates: no biotransformation products were detected
cerebellum/brain, cerebellum/plasma, brain/plasma
  regional concentration ratios of the radiometabolite: < 1.0
[16]
  parent radioligand, % of brain radioactivity: 82.7%
  radiometabolite, % of brain radioactivity: 17.2%
[17]
  parent radioligand, % of cerebellar radioactivity: 96.2% and > 96%
  radiometabolite, % of cerebellar radioactivity: ~ 3.5% and 3.7% and 3–4%
Rat plasma, 30 minutes after injection
  parent radioligand, % of plasma radioactivity: 75%
[18]
  %SUV concentration of parent in brain: 49 %SUV
  %SUV concentration of parent in cerebellum: 156 %SUV
  %SUV concentration of parent in plasma: 122 %SUV
  %SUV concentration of parent in urine: 2.7 %SUV
  %SUV concentration of the major radiometabolite in brain: 10.2 %SUV
  %SUV concentration of the major radiometabolite in cerebellum: 6.1 %SUV
  %SUV concentration of the major radiometabolite in plasma: 38.5 %SUV
  %SUV concentration of the major radiometabolite in urine: 161 %SUV
  parent concentration ratio brain/plasma: < 1.0
  parent concentration ratio cerebellum/brain: 3.2 and 3.2–3.5
  parent concentration ratio cerebellum/plasma: 1.3
[19]
  parent radioligand in brain: 48 %SUV
  parent radioligand in cerebellum: 169 %SUV
  parent radioligand, % of brain activity: 82.5%
  parent radioligand, % of cerebellar activity: 95.8%
  radiometabolite in brain: 9.5 %SUV
  radiometabolite in cerebellum: 5.6 %SUV
  radiometabolite, % of brain activity: 16.5%
  radiometabolite, % of cerebellar activity: 3.3%
ABCB1 (P-gp)
  substrate for ABCB1 transporter at the blood-brain barrier: not a substrate
ABCG2 (BCRP)
  substrate for ABCG2 transporter at the blood-brain barrier: not a substrate

## COC1CCC(C(=O)c2ccc3nc4c(cc3c2)CCCO4)CC1 (stereo not drawn) [JNJ16259685]
mGluR1 [5]
  in vivo mGluR1 ED50: 1.4 ± 0.1 mg/kg

## Cc1nc(C#Cc2cccnc2)cs1 [MTEP, 3-((2-Methyl-4-thiazolyl)ethynyl)pyridine, reference compound]
mGluR5; 5 mg/kg, rat, n=2
  effect of pretreatment on forebrain uptake of 11C-LY2428703: not affected

## COc1ccc(-c2nsc(NC(=O)[C@@H]3C[C@H]3C)c2C)cc1 [LY2428703]
mGluR1 [6]
  affinity for mGluR1 relative to mGluR5: > 10 fold
mGluR1 [7]
  affinity of LY2428703 relative to LSN2606428: about 20 fold
[8]
  percent of compound metabolized: 79.5 ± 14.7%
[9]
  percent of compound metabolized: 91.1 ± 3.4%
[10]
  percent of compound metabolized: 65.0 ± 15.5%
[11]
  percent of compound metabolized: 90.1 ± 3.1%
Human P-gp; [20]
  B-A/A-B flux ratio: ~ 1.0
  P-gp substrate identification: not a P-gp substrate
Human P-gp; MDCK monolayers, n=8
  mass balance recovery: 108 ± 10%
  passive permeability coefficient: 62 ± 3 ×10⁻⁶ cm/s and 60 ×10⁻⁶ cm/s
[12]
  tracer level in rat cerebellum: 330 % SUV
mGluR1 [13]
  rat mGluR1 occupancy: dose-dependently occupied
[14]
  clearance from brain, percent loss in concentration from five to 60 minutes: > 95%
  clearance from plasma, percent loss in concentration from five to 60 minutes: > 95%
[15]
  dose distributed to brain as percent of cardiac output: 84%
[15]; mouse
  blood-brain barrier permeability coefficient: 19 ×10⁻⁶ cm/s
[15]; mouse, over the 10-fold range of doses
  percent of dose delivered to the brain: 1.2–1.6% and 1.6 ± 0.2%
